Test results reported in ChEMBL document CHEMBL1800043, “(-)-Duryne and its homologues, cytotoxic acetylenes from a marine Sponge Petrosia sp” (J Nat Prod, 2011).

Tested on: HeLa
Assay: Cytotoxicity against human HeLa cells after 72 hrs by MTT assay
Format: functional, cell-based
Method in brief: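 HeLa cells grown in DMEM with 10% FBS, 2 μg/mL gentamycin and 2 μg/mL antibiotic-antimycotic at 37 °C under 5% CO2. Seeded at 1 × 10^4 cells/mL and preincubated 24 h. Sample added, then incubated 72 h. MTT (1 mg/mL saline) added for 3 h. Supernatant discarded, formazan dissolved in DMSO, absorbance read for IC50. Adriamycin was the positive control.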

SMILES	IC50
C#C[C@H](O)/C=C/CCCCCCCCC/C=C\CCCCCCCCC/C=C/[C@@H](O)C#C	500 nM
C#C[C@H](O)/C=C/CCCCCCC/C=C\CCCC/C=C\CCCCCCCCC/C=C/[C@@H](O)C#C	100 nM
C#C[C@H](O)/C=C/CCCCCCCCC/C=C\CCCCCCCCCCC/C=C/[C@@H](O)C#C	260 nM
C#C/C=C\[C@@H](O)CCCCCCCCCCC/C=C\CCCCCCCCC/C=C/[C@@H](O)C#C	340 nM
C#C[C@H](O)/C=C/CCCCC/C=C\CCCC/C=C\CCCCCCCCC/C=C/[C@@H](O)C#C	260 nM
COc1cccc2c1C(=O)c1c(O)c3c(c(O)c1C2=O)C[C@@](O)(C(=O)CO)C[C@@H]3O[C@H]1C[C@H](N)[C@H](O)[C@H](C)O1 [DOXORUBICIN]	1640 nM
C#C[C@H](O)/C=C/CCCCCCCCC/C=C\CCCC/C=C\CCCCCCCCC/C=C/[C@@H](O)C#C	80 nM
